Most compounds without a hit are left out; they make up all but 1.9% or so of the library.
Cneo AK release: causes C. neoformans cell lysis | adenylate kinase release luminescence, 4 h; normalised: neutral wells 0, clomiphene wells 100 | lysis activity, % at 15 µM | 360,000 compounds, 0.2% hits;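 active = mean lysis activity across replicates of at least 80%, whatever share of replicates individually reach that level; inactive = mean lysis activity below 80%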
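Assay system: Cryptococcus neoformans yeast cells / Dosing: single-point compound dose / Timing: 4 h at 37 °C static, read 1 h later / Measured by: luminescence of released adenylate kinase using an AK detection reagent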
RAD54 branch: blocks human RAD54 Holliday junction branch migration; Q92698; FAM/BHQ fluorescence; inhibition, % at 10.4 µM; 360,000 compounds, 0.14% hits; AID 602329;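 active = mean normalized replicate activity at least 40 and at least half of replicates scoring 40 or more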;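 also: 0% = median of neutral control wells and 100% = median of positive control wells; inhibitors cause a drop in the FAM fluorescence signal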
Target sequence (Q92698 whole entry, looked up): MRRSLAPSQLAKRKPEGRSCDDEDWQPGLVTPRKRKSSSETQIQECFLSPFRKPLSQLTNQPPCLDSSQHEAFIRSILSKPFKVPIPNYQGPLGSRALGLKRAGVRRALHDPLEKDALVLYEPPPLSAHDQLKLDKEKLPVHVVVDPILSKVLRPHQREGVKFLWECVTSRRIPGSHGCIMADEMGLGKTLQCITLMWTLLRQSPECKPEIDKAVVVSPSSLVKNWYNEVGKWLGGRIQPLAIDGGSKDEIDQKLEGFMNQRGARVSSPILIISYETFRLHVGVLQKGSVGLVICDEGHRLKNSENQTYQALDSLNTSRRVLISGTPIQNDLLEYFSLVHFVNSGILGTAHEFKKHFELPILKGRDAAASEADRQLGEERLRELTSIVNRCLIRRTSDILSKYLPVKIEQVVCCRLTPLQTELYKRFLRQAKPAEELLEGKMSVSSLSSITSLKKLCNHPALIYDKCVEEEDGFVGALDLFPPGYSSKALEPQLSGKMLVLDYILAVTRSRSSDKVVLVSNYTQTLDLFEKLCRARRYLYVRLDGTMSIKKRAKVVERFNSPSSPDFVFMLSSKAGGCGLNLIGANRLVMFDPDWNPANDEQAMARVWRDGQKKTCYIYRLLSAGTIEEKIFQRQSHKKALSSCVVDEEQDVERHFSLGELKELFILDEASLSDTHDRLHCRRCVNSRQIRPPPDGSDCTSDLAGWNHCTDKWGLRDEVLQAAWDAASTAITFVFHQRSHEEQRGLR
RAD52 anneal inh: blocks human RAD52 DNA annealing; P43351; recombinant RAD52 DNA annealing, FRET fluorescence; inhibition, % at 18.7 µM; 360,000 compounds, 0.46% hits;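 active = every replicate showing at least 50% inhibition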
PglD inh: inhibitors of Campylobacter jejuni PglD acetyltransferase | inhibition, % at 12.5 µM | purified PglD enzyme, DTNB colorimetric CoA detection | 360,000 compounds, 0.098% hits; in the data active = inhibition above about 16%, passing the limit was not always enough
Ecoli rRNA inh: inhibits bacterial ribosomal RNA function over humanized ribosomes. 350,000 compounds, 1.6% hits. GFP signal change (wild-type ribosome), % (no concentration beside the values). E. coli WT GFP vs humanized-ribosome RFP mutants, fluorescence, 24 h; stronger effect = lower value; DMSO median 0, no signal -100;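 active = significant combined selectivity score with lowered wild-type GFP, culture density cut under 30%, mutant RFP and density less affected; inactive = any of these conditions unmet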
* marks the source's active call; other numbers are inactive results; ! = not active in a repeat.

How did C[C@@H]1CCCCO[C@H](CN(C)Cc2ccc(C(=O)O)cc2)[C@@H](C)CN([C@H](C)CO)C(=O)c2cc(NC(=O)c3ccncc3)ccc2O1 do in these assays?
Cneo AK release: 0.9; RAD54 branch: 6.3; RAD52 anneal inh: 48.5; PglD inh: 1.8; Ecoli rRNA inh: 0.3

What do the screens show for `C[C@H](CO)N1C[C@H](C)[C@H](CN(C)C(=O)Nc2cccc3ccccc23)Oc2ncc(-c3cccc(C(F)(F)F)c3)cc2C1=O`?
Cneo AK release: -0.5; RAD54 branch: -2.6; RAD52 anneal inh: -4.8; PglD inh: -2.5; Ecoli rRNA inh: -2.9

How did COCC(=O)N1CCC2(CC1)CN(Cc1ccccc1Cl)[C@@H](CO)c1c2c2ccc(OC)cc2n1C do in these assays?
Ecoli rRNA inh: 5.0

Results for Cc1ccccc1S(=O)(=O)N[C@@H]1CC[C@@H](CCn2cc(-c3ccccc3)nn2)O[C@@H]1CO ?
Cneo AK release: -0.8; RAD54 branch: -2.9; RAD52 anneal inh: 1.0; PglD inh: -1.5; Ecoli rRNA inh: -6.0

How did CC=Cc1ccc2n(c1=O)C[C@H]1[C@H](CO)[C@@H](C(=O)NCc3ccccn3)[C@@H]2N1CCC (mixture of isomers) do in these assays?
Cneo AK release: 0.1; RAD54 branch: 8.1; RAD52 anneal inh: 96.3*; PglD inh: 2.9; Ecoli rRNA inh: 1.5

What do the screens show for `CC(C)CC#Cc1ccc([C@@H]2[C@H](CO)N3C(=O)CN(C(=O)NC(C)C)C[C@@H]23)cc1`?
Ecoli rRNA inh: -0.5

How did COc1cccc(C#Cc2ccc([C@@H]3[C@@H](CO)N4C(=O)CN(C(C)=O)C[C@@H]34)cc2)c1 do in these assays?
RAD52 anneal inh: -17.0; Ecoli rRNA inh: 1.6

Results for CC(=O)NCCc1nc2ccccc2n1CCOc1cccc(C)c1 ?
RAD52 anneal inh: -13.2; Ecoli rRNA inh: -28.4*

Results for COc1ccccc1OCCNC(=O)c1ccc(S(=O)(=O)N(C)C)cc1 ?
Cneo AK release: -0.3; RAD54 branch: 5.7; RAD52 anneal inh: -19.6; PglD inh: 0.7; Ecoli rRNA inh: -18.0*

How did CC(=O)Nc1ccc2c(c1)C(=O)N(C)[C@H]1CC[C@H](CC(=O)NCCCN3CCOCC3)O[C@H]1CO2 do in these assays?
Cneo AK release: -1.6; RAD54 branch: 5.8; RAD52 anneal inh: -7.0; PglD inh: -0.5; Ecoli rRNA inh: 1.6

What do the screens show for `Cc1ccc2nc(C3CCN(S(=O)(=O)c4ccc5ccccc5c4)CC3)[nH]c2c1`?
Cneo AK release: 5.9; RAD54 branch: 3.8; RAD52 anneal inh: -7.8; PglD inh: -7.0; Ecoli rRNA inh: -28.8*

Results for O=C(c1cc(Br)ccc1Cl)N1CCN(c2ccccn2)CC1 ?
Cneo AK release: 135.4*; RAD54 branch: 1.0; RAD52 anneal inh: -8.7; PglD inh: 4.3; Ecoli rRNA inh: 4.4

Results for COc1ccc(NC(=O)CN2CCN(c3ccccc3C)CC2)cc1 ?
Cneo AK release: -2.7; RAD54 branch: 9.2; RAD52 anneal inh: -12.1; PglD inh: -8.0; Ecoli rRNA inh: -31.0*

Results for O=[N+]([O-])c1ccc(C[n+]2cc(-c3ccccc3)n3c2CCCCC3)cc1 ?
RAD52 anneal inh: -3.9; Ecoli rRNA inh: 12.3

How did N=c1c2c(n(Cc3ccc(Cl)cc3)c3c1CCC3)CCC2 do in these assays?
Cneo AK release: 0.8; RAD54 branch: -11.7; RAD52 anneal inh: -0.3; PglD inh: 5.6; Ecoli rRNA inh: -52.5*

Results for COc1cc(/C=N/n2cnnc2)ccc1OS(=O)(=O)c1ccccc1[N+](=O)[O-] ?
Cneo AK release: 0.0; RAD54 branch: -2.1; RAD52 anneal inh: -3.7; PglD inh: -6.5; Ecoli rRNA inh: -19.2*

How did Cc1cccc(C)c1Nc1nnc(SC/C(O)=C(\C#N)c2nc3ccccc3[nH]2)s1 do in these assays?
Cneo AK release: 4.7; RAD54 branch: 6.4; RAD52 anneal inh: -21.3; PglD inh: -1.8; Ecoli rRNA inh: -34.3*

What do the screens show for `CN(C)CC(=O)N1[C@H](CO)[C@@H](c2ccccc2)C12CN(C(=O)C1CCCC1)C2`?
RAD52 anneal inh: -6.4; Ecoli rRNA inh: -1.5

Results for Cc1ccc(S(=O)(=O)Nc2ccc3c(c2)C(=O)N([C@@H](C)CO)C[C@@H](C)[C@@H](CN(C)CC2CCCCC2)OCCCC[C@@H](C)O3)cc1 ?
Cneo AK release: -11.5; RAD54 branch: 3.7; RAD52 anneal inh: 56.3*; PglD inh: -2.2; Ecoli rRNA inh: -15.7

Results for Cc1ccc(C)c(NC(=S)N/N=C2\CCc3ccccc32)c1 ?
Cneo AK release: 3.4; RAD54 branch: -3.2; RAD52 anneal inh: -17.4; PglD inh: -3.2; Ecoli rRNA inh: -23.8*

How did Cc1ccccc1NC(=S)NCc1ccc(F)cc1 do in these assays?
Cneo AK release: 0.1; RAD54 branch: -3.8; RAD52 anneal inh: 3.5; PglD inh: -5.4; Ecoli rRNA inh: 2.5

Results for COc1cc(OC)c(OC)cc1/C=C1\CC(C)C/C(=C\c2cc(OC)c(OC)cc2OC)C1=O (configuration not stated) ?
Cneo AK release: 0.4; RAD54 branch: -3.5; RAD52 anneal inh: -103.3; PglD inh: -4.5; Ecoli rRNA inh: -22.3*

How did COc1ccccc1-c1ccc2c(c1)O[C@@H](CN(C)CC1CC1)[C@H](C)CN([C@@H](C)CO)S2(=O)=O do in these assays?
Ecoli rRNA inh: 1.7

Results for CCn1nc(C)c(Br)c1-c1nc(-c2cccc(C)c2)no1 ?
Cneo AK release: -0.6; RAD54 branch: -6.7; RAD52 anneal inh: -15.8; PglD inh: 0.3; Ecoli rRNA inh: 8.8

What do the screens show for `O=C(C[C@H]1C[C@H]2c3cc(NC(=O)Cc4ccncc4)ccc3O[C@H]2[C@H](CO)O1)NCc1cccnc1`?
Cneo AK release: -2.6; RAD54 branch: -1.4; RAD52 anneal inh: -5.0; PglD inh: 3.3; Ecoli rRNA inh: 9.8

What do the screens show for `Cc1ccc(S(=O)(=O)NCC[C@H]2CC[C@H](NC(=O)c3cnccn3)[C@H](CO)O2)cc1`?
Cneo AK release: -1.4; RAD54 branch: -6.6; RAD52 anneal inh: 6.0; PglD inh: -1.7; Ecoli rRNA inh: -5.6

Results for O=C(Cn1cc(C(=O)C(F)(F)F)c2ccccc21)Nc1ccccc1F ?
Cneo AK release: -0.7; RAD54 branch: -4.0; RAD52 anneal inh: -20.6; PglD inh: 1.9; Ecoli rRNA inh: 9.3

How did O=C(CNC(=S)N(Cc1ccccc1)Cc1ccccc1F)NCCc1ccccc1 do in these assays?
Cneo AK release: -0.7; RAD54 branch: 6.2; RAD52 anneal inh: -32.8; PglD inh: -4.0; Ecoli rRNA inh: -24.4

What do the screens show for `COc1ccc(-n2c(=O)n(Cc3ccccc3)c(=O)c3[nH]cnc32)cc1`?
RAD52 anneal inh: -1.5; Ecoli rRNA inh: 2.5

High-throughput results as filed in PubChem BioAssay.
